A number with no mark means an inactive call. Records with an inconclusive call do not appear. Active and inactive are the calls of the source.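 How the source made its calls, unless noted: active means viability increase at or above a cutoff of the median across tested compounds plus 3 SD (cut at about 8.5% in these data, passing the limit was not always enough); inconclusive means some gains above the cutoff, reason not given; inactive means the rest.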
How the values were obtained:
[1] = OD615 S. cerevisiae growth inhibition, permissive medium, pilot counter-assay, permissive growth control for S. cerevisiae lifespan shortening project (AID 705;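 active means growth inhibition above 25% in both replicates, a cutoff set 3 SD above the mean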); conditions: OD615, 24 h, at 10 µM, stronger effect = higher value
Outline: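 System: Engineered DeaD yeast | Buffer or medium: SC raffinose/galactose permissive medium | Doses: 10 µM single dose, 0.25% DMSO | Times: 24 h exposure, 30 °C | Measured by: OD615 turbidity read | Read-out: Yeast growth inhibition indicated by reduced 24 h OD615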

[2] = Restrictive medium S. cerevisiae growth inhibition, OD615, pilot screen of yeast lifespan reduction project, restrictive growth control (AID 706;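 active means growth inhibition above a set limit, 3 SD over mean compound inhibition, in both replicates, cut at about 43% in these data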;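 further: modified DeaD lifespan yeast strain shifted to restrictive glucose medium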); conditions: OD615, 48 h, at 10 µM, stronger effect = higher value
Outline: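 Assay system: engineered S. cerevisiae DeaD strain; Buffer or medium: CSMM-D glucose medium; Dosing: 10 µM compound, 0.25% DMSO; Times: cell pre-growth 4 h, compound exposure 48 h, 30 °C; Detection: absorbance (optical density) measured at 615 nm.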

[3] = viability gain of MRP-1-high H69AR cells under doxorubicin, pilot screen, MRP-1 activator project, CellTiter-Glo, duplicate (AID 807); conditions: H69AR viability with doxorubicin, CellTiter-Glo luminescence; at 10 µM; stronger effect = higher value;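 further: compound pretreatment 18-22 h then 72 h combined with doxorubicin; 0% = doxorubicin alone and 100% = vehicle without doxorubicin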
[4] = growth suppression of beta-catenin knockout HCT116, pilot screen, human colon tumor cells (AID 823;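 active means cell viability at or below a set limit in both duplicate runs, the limit being the all-compound median minus 4 SD, cut at about 23% in these data, passing the limit was not always enough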;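 further: 0% = wells killed by 20 µM Hyamine and 100% = untreated DMSO cell wells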); conditions: CellTiter-Glo, 60 h, at 10 µM, stronger effect = lower value
[5] = growth suppression of PTEN-deleted HCT116, pilot screen, cell-based, HCT116 clonal line, CellTiter-Glo (AID 824;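 active means viability at or below 27.92% in each of two runs, the all-compound median minus 4 SD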;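 further: 0% = 20 µM Hyamine control and 100% = vehicle cell control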); conditions: 60 h, at 10 µM, stronger effect = lower value
[6] = inhibitors of the yeast RAM network, pilot screen, dse1pr::URA3 reporter, 5-FOA selection (AID 869;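 active means inhibition over a set limit, the all-compound mean plus 3 SD, in both replicate runs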;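 further: 0% = DMSO wells with no growth and 100% = 10 µM 1-NA-PP1 with full growth; RAM network block rescues cells from 5-FOA so hits raise OD615 growth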); conditions: S. cerevisiae dse1pr::URA3 5-FOA growth, OD615, 2 d; at 10 µM; stronger effect = higher value; strain carries analog-sensitive mutant Cbk1 kinase
[7] = RAM signaling pathway blockade in yeast – S. cerevisiae, Pdr1DBD-CYC8 efflux-inhibited sensitized strain, primary screen (AID 1298;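 active means RAM network inhibition above 8.4% in each of two replicates, 3 SD over the compound average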;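 further: 0% = DMSO untreated cells without growth and 100% = 10 µM 1-NA-PP1 full growth; higher means more yeast growth rescued from 5-FOA killing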); conditions: S. cerevisiae cbk1-as DSE1-URA3 strain, 5-FOA growth OD615, 2 d; at 50 µM; stronger effect = higher value

Row | Compound | growth inhibition [1] [%] | growth inhibition [2] [%] | viability increase [3] [%] | viability [4] | viability [5] | inhibition [6] [%] | RAM network inhibition [7] [%]
1 | CCOC(=O)Cc1nnc(NC(=O)C(CC)Sc2nc(C)cc(=O)[nH]2)s1 (configuration not stated) | 6.95 | 22.4 | -0.54 | 83.4% | 96.7% | 2.96 | 2.97
2 | COc1c(Cl)cc(-c2noc(C)c2C(=O)NC(C)C)cc1Cl | -17.1 | -15.9 | 0.34 | 98.1% | 96.4% | 1.33 | 2.37
3 | CCOC(=O)/C(C#N)=C1/C=Nc2ccccc2N1 | -4.26 | -1.09 | -1.54 | 103% | 89.8% | -0.42 | 0.25
4 | CCN(CCNC(=O)Cn1c(=O)sc2ccccc21)c1ccccc1 | -10.6 | 2.42 | -3.76 | 92.2% | 84.9% | 1.57 | 2.04
5 | Cc1ccccc1-c1nnc(-c2ccc(Cl)cc2)o1 | -18.7 | -20.9 | -6.28 | 77.9% | 64.8% | 4.19 | 6.89
6 | CC1=C(C(=O)N2CCOCC2)C(c2cccs2)NC(=O)N1 (configuration not stated) | 1.45 | -1.81 | -0.8 | 99.8% | 99.9% | 1.26 | 3.01
7 | CCc1cccc(NC(=O)CCS(=O)(=O)c2cccc3nonc23)c1 | 0.64 | -9.32 | -1.95 | 93.8% | 95.3% | 0.47 | 2.79
8 | OCc1cn(-c2ccccc2)nc1-c1ccc(-c2nn(-c3ccccc3)cc2CO)cc1 | 3.83 | -4.29 | -4.72 | 102% | 95.1% | 1.8 | 5.84
9 | COc1ccccc1N1CCN(c2nc(N)c(C#N)c(CC#N)c2C#N)CC1 | -1.4 | -0.44 | 2.45 | 96.7% | 86.3% | 1.54 | 3.57
10 | Cc1nc(CC(=O)c2c(C)cc(O)cc2O)cs1 | -12.2 | 1.06 | 2.92 | 90.5% | 95.9% | -0.335 | 1.48
11 | CC1CCCN(C(=O)C(Cc2ccccc2)n2cccc2)C1 (configuration not stated) | -11.8 | -13 | -3.01 | 87.3% | 88.4% | 2 | 0.97
12 | CCOC(=O)N1CCC(N2C(=O)c3ccccc3C2Nc2cc(OC)c(OC)c(OC)c2)CC1 (configuration not stated) | 6.9 | 8.61 | -4.12 | 92.2% | 79.2% | 0.24 | 0.78
13 | COc1ccccc1NC(=O)c1ccc(S(=O)(=O)N2CCCC2)cc1 | -5.88 | -5.9 | 0.68 | 114% | 94.9% | 2.33 | 2.32
14 | CCOC(=O)N1CCN(C(=O)CN(c2cc(Cl)ccc2OC)S(=O)(=O)c2ccccc2)CC1 | 6.4 | -12 | -2.13 | 97.1% | 84.1% | 1.68 | 2.07
15 | Clc1ccc(Cn2cc(/C=N/n3cnnc3)c3ccccc32)cc1 | 9.77 | 30.9 | -7.71 | 64.5% | 62.3% | 1.48 | 3
16 | COc1cc(Cl)c(S(=O)(=O)NCc2cccnc2)cc1Cl | -9.13 | -9.08 | 0.38 | 99.5% | 97.3% | 0.745 | 4.73

Row | Compound | growth inhibition [1] [%] | growth inhibition [2] [%] | viability increase [3] [%] | viability [4] | viability [5] | inhibition [6] [%] | RAM network inhibition [7] [%]
17 | COc1cccc(C2c3c(oc4ccc(F)cc4c3=O)C(=O)N2CCCN2CCOCC2)c1 (configuration not stated) | -9.58 | -6.59 | -1.59 | 105% | 105% | 1.25 | 4.33
18 | O=C(CN1CCOc2ccccc21)NCc1ccco1 | -11.6 | -14.4 | -4.51 | 88.1% | 82.9% | 0.09 | 0.05
19 | CCOc1ccc(NC(=O)CSc2nc3c(c(=O)n2-c2ccccc2OC)SCC3)cc1 | -4.54 | -3.66 | -2.57 | 94.3% | 82.5% | 0.805 | 1.18
20 | CNS(=O)(=O)c1ccc(Oc2ccc(S(=O)(=O)NC)cc2)cc1 | 2.02 | 2.91 | -0.17 | 86.7% | 83.9% | 2 | 3.27
21 | CCN(CC)CCNC(=O)c1cc2c(-c3ccc(Cl)cc3)nn(C)c2s1 | -4.4 | 2.85 | -8.35 | 2.18% (active) | 1.95% (active) | 0.905 | 4.19
22 | CC(O)Cc1nsc(NC(=O)c2cccs2)n1 (configuration not stated) | -11.4 | -8.99 | -0.55 | 104% | 100% | 0.84 | 0.26
23 | O=C(NC1CC1)c1ccc(CSCc2cccc(F)c2)o1 | 3.53 | 3.37 | -2.78 | 82.3% | 86.3% | 1.08 | 4.29
24 | CCCSc1nc2c(cnn2-c2ccc(C)c(C)c2)c(=O)[nH]1 | -8.57 | -3.42 | -1.72 | 93.2% | 69.9% | 2.58 | 4.37
25 | Cc1cc(NC(=O)CSc2c3c(nc4ccccc24)CCC3)no1 | -4.17 | 5.52 | -6.01 | 78.1% | 74.6% | 2.21 | 2.01
26 | COc1ccccc1NC(=O)CSc1nnc(-c2ccco2)n1Cc1ccco1 | 1.41 | 1.92 | -3.34 | 92.8% | 90.5% | 1.39 | 1
27 | Clc1ccc(-c2noc(COc3ccccc3)n2)cc1 | -3.93 | 14.3 | 2.15 | 101% | 95.6% | 0.745 | 9.14
28 | Fc1cccc(-c2cc3nc4c(c(N5CCC6(CC5)OCCO6)n3n2)CCCC4)c1 | 3.03 | -2.67 | -3.94 | 70.6% | 61.5% | 1.19 | -0.47
29 | Cc1ccc(S(=O)(=O)N2CCCC2C(=O)Nc2nccs2)cc1 (configuration not stated) | -15.2 | -6.25 | -1.37 | 97% | 98.6% | -0.275 | 4.76
30 | O=C(NC1CCCC1)C1c2ccccc2C(=O)N1CCCN1CCOCC1 (configuration not stated) | -2.13 | -1.37 | -1.72 | 97.2% | 98.4% | 1.2 | 1.51
31 | O=C(CSc1nnnn1-c1ccccc1)CSc1nnnn1-c1ccccc1 | -7.66 | 1.63 | -5.63 | 92.6% | 90.1% | 2.98 | 7.19
